The results in this text go back to ChEMBL document CHEMBL1134514, “Synthesis of novel gamma-aminobutyric acid (GABA) uptake inhibitors. 5.(1) Preparation and structure-activity studies of tricyclic analogues of known GABA uptake inhibitors” (J Med Chem, 2001).

In test [1] the target is T1, GABA transporter (Mus musculus) (UniProt P31650+P31651+P31649+P31648). Nature of the test: In vivo anticonvulsant effect measured as inhibition of DMCM -induced seizures in mice after ip administration. It is filed as functional, organism-based. In outline:
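Female NMRI mice given test drug ip 30 min before DMCM 15 mg/kg ip. Observed for 30 min for clonic seizures and death, N = 5-10 per dose. ED50 in mg/kg.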

Test [2] has as its target T1, GABA transporter (Mus musculus). Nature of the test: In vivo anticonvulsant effect measured as rotarod in mice after ip administration. In kind it is functional, organism-based. In outline: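 Mice pretrained 2 min on rotarod (6 rpm, 3 cm rod), then dosed ip. On testing, a mouse that fell was placed back on the rod. Testing ended at 10 failures or after 2 min. ED50 in mg/kg.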

Another test addresses GABA transporter (Rattus norvegicus, UniProt P31647+P23978+P31646+P48056). Nature of the test: In vitro inhibition of [3H]GABA uptake in rat synaptosomes was determined. In kind it is functional, subcellular, Brain. In a few lines:
(§1)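 Rat forebrain homogenized in ice-cold 0.32 M sucrose, spun 10 min at 600 g, 4 °C; pellet resuspended in pH 7.4 phosphate/NaCl/glucose buffer. Synaptosomes (0.1 mg protein) preincubated with test substance 8 min at 30 °C, then [3H]-GABA (0.9 nM final) plus unlabeled GABA (0.9 nM final) for 8 min. Filtration on glass fiber, ice-cold saline washes, scintillation counting. IC50 as mean of two determinations.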

Test [3] has as its target T1, GABA transporter (Mus musculus). Kind of test: Ratio for ED50 values for inhibition of rotarod to inhibition of DMCM-induced convulsions in mice. It is filed as functional. In a few lines:
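Protective index is the rotarod ED50 divided by the ED50 for inhibiting DMCM (15 mg/kg ip) clonic seizures. Both were measured in mice after ip dosing.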

The species entered for test [4] is Rattus norvegicus. Nature of the test: In vitro inhibition of [3H]GABA uptake determined. It is filed as functional. In a few lines: as §1
The species entered for test [5] is Rattus norvegicus. Kind of test: In vitro inhibition of [3H]GABA uptake in rat synaptosomes was determined; No activity. It is filed as functional, Brain.

Molecules are shown by their SMILES. A value given as a limit tells only on which side of the number the result lay.

Turning to `Cl.O=C(O)[C@@H]1CCCN(CCON=C2c3cc(Cl)ccc3CCc3ccc(Cl)cc32)C1`, the median effective dose (ED50) was 35 mg/kg in test [1] and 40 mg/kg in test [2]. Also, the IC50 against GABA transporter turned out to be 5509 nM. The Protective index in test [3] was determined as 1.1.

As to `Cl.O=C(O)[C@@H]1CCCN(CCON=C(c2ccccc2)c2ccccc2)C1`, at GABA transporter, the half-maximal inhibitory concentration (IC50) was 82 nM.

Consider `O=C(O)[C@@H]1CCCN(CCOC=C(c2ccccc2)c2ccccc2)C1`, for which the IC50 in the test filed under Rattus norvegicus [4] stood at 87 nM.

`Cl.O=C(O)[C@@H]1CCCN(CCOCCCN2c3ccccc3CCc3ccccc32)C1`: the values for the ED50 in test [1] and in test [2] were 50 mg/kg and above 60 mg/kg, respectively. At GABA transporter, this compound came in with an IC50 of 696 nM. The Protective index in test [3] is above 1.2.

At GABA transporter, `Cl.O=C(O)[C@@H]1CCCN(CCOCCN2c3ccccc3Oc3ccccc32)C1` displayed a 50% inhibitory concentration (IC50) of 14600 nM.

In the case of `Cl.O=C(O)[C@H]1CCCN(CCOCCC2c3ccccc3CCc3ccccc32)C1`, the ED50 in test [1] was 23 mg/kg; in test [2] it was above 60 mg/kg. The same compound gave an IC50 on GABA transporter of 561 nM. For the same compound, the Protective index in test [3] is above 2.6.

With `Cl.O=C(O)[C@@H]1CCCN(CCOCCN2c3cc(Cl)ccc3CCc3ccc(Cl)cc32)C1`, the median effective dose (ED50) in test [1] was 45 mg/kg; in test [2], above 100 mg/kg. This compound yielded a 50% inhibitory concentration (IC50) on GABA transporter of 68 nM. Also, the Protective index in test [3] is above 2.2.

As for `Cl.O=C(O)[C@@H]1CCCN(CCOCCN2c3ccccc3C=Cc3ccccc32)C1`, the ED50 in test [1] was 30 mg/kg; in test [2] it was above 30 mg/kg. The compound also returned a 50% inhibitory concentration (IC50) at GABA transporter of 647 nM. For the same compound, the Protective index in test [3] was above 1.

In the case of `Cl.O=C(O)C1=CCCN(CCOCCC2c3ccccc3CCc3ccccc32)C1`, the IC50 at GABA transporter was 1202 nM. This lies in the single-digit micromolar range.

Compound `Cl.O=C(O)[C@@H]1CCCN(CCOCCN(c2ccccc2)c2ccccc2)C1` registered a half-inhibitory concentration (IC50) against GABA transporter of 90 nM. For the same compound, the Protective index in test [3] came to 1.6.

As for `Cl.O=C(O)[C@@H]1CCCN(CCON=C2c3ccccc3CCc3ccccc32)C1`, the ED50 in test [1] is 30 mg/kg; in test [2], above 100 mg/kg. This compound registered an IC50 at GABA transporter of 1161 nM. In test [3], the Protective index was above 3.3.

With `Cl.O=C(O)[C@@H]1CCCN(CCOCCn2c3ccccc3c3ccccc32)C1`, on GABA transporter, the half-inhibitory concentration (IC50) is on record as above 40000 nM.

As to `Cl.O=C(O)[C@@H]1CCCN(CCOCCN2c3ccccc3Sc3ccc(C(F)(F)F)cc32)C1`, the ED50 in test [1] is 38 mg/kg; in test [2], above 60 mg/kg. The IC50 at GABA transporter is listed as 105 nM. Moreover, the Protective index in test [3] was above 1.6.

Regarding `Cl.O=C(O)C1=CCCN(CCOCCN2c3ccccc3CCc3ccccc32)C1`, the ED50 in test [1] amounted to 7.3 mg/kg; in test [2] it was 21 mg/kg. Further, at GABA transporter, the concentration for half-maximal inhibition (IC50) amounted to 644 nM. For the same compound, the Protective index in test [3] is 2.9.

As for `O=C(O)C1CCCN(CCC=C2c3ccccc3CCc3ccccc32)C1` (stereo not drawn), the ED50 in test [1] and in test [2] was above 60 mg/kg each time. This compound also had an IC50 at GABA transporter of 13600 nM.

With `Cl.O=C(O)CC1CCN(CCOCCN2c3ccccc3CCc3ccccc32)C1` (stereo not drawn), the ED50 in test [1] is 31 mg/kg; in test [2], 100 mg/kg. The IC50 against GABA transporter stood at 51 nM. For the same compound, the Protective index in test [3] is 3.2.

As for `O=C(O)[C@@H]1CCCN(CCOCCN2c3ccc(Br)cc3CCc3cc(Br)ccc32)C1`, inhibition in the test filed under Rattus norvegicus [4] was half-maximal at 1030 nM (IC50).

On to `O=C(O)C1CCCN(CCOC2c3ccccc3-c3ccccc32)C1` (stereo not drawn), for which, in the test filed under Rattus norvegicus [5], the concentration for half-maximal inhibition (IC50) result was “Not Active”.

In turn, `Cl.O=C(O)[C@@H]1CCCN(CCOCCN2c3ccccc3CCCc3ccccc32)C1` registered a 50% effective dose (ED50) in test [1] of 60 mg/kg. The compound further had an IC50 against GABA transporter of 851 nM. Besides, in test [3], the Protective index was above 1.5.

As for `Cl.O=C(O)[C@@H]1CCCN(CCOCCN2c3ccccc3CCc3ccc(F)cc32)C1`, the IC50 on GABA transporter came out at 265 nM. This lies in the sub-micromolar range.

As to `Cl.O=C(O)[C@@H]1CCCN(CCOCCN2c3ccc(F)cc3CCc3cc(F)ccc32)C1`, the 50% inhibitory concentration (IC50) against GABA transporter is 248 nM.

`O=C(O)[C@@H]1CCCN(CCC=C2c3ccccc3-c3ccccc32)C1`: the IC50 against GABA transporter is recorded as 2018 nM. Against the preceding compound, the IC50 is about 8.1-fold higher.

For `Cl.O=C(O)[C@@H]1CCCN(CCOCCN2c3ccccc3CCc3ccc(Cl)cc32)C1`, the median effective dose (ED50) in test [1] was 15 mg/kg; in test [2], above 30 mg/kg. The compound also returned an IC50 against GABA transporter of 74 nM. The Protective index in test [3] was above 2.

Turning to `Cl.O=C(O)[C@H]1CCCN(CCOCC=C2c3ccccc3CCc3ccccc32)C1`, the values for the 50% effective dose (ED50) in test [1] and in test [2] were 30 mg/kg and above 100 mg/kg, respectively. For the same compound, at GABA transporter, the IC50 is listed as 770 nM. Moreover, in test [3], the Protective index is above 3.3.

Consider `Cl.O=C(O)[C@@H]1CCCN(CCOCCN2c3ccccc3Sc3ccccc32)C1`, for which the ED50 in test [1] amounted to 30 mg/kg; in test [2] it was 54 mg/kg. For the same compound, the IC50 against GABA transporter was determined as 308 nM. Further, in test [3], the Protective index is 1.8.

`Cl.O=C(O)[C@H]1CCCN(CCOC/C=C2\c3ccccc3CCc3ccc(Cl)cc32)C1`: the ED50 is 50 mg/kg in test [1] and above 60 mg/kg in test [2]. Moreover, the 50% inhibitory concentration (IC50) against GABA transporter was found to be 2495 nM. The Protective index in test [3] was above 1.2.

At GABA transporter, `Cl.O=C(O)[C@@H]1CCCN(CCOCCC(c2ccccc2)c2ccccc2)C1` gave an IC50 of 55 nM. In addition, the Protective index in test [3] was determined as 5.3.

Regarding `O=C(O)[C@@H]1CCCN(CCOC=C2c3ccccc3CCc3ccccc32)C1`, it took 2180 nM to reach half-maximal inhibition in the test listed under Rattus norvegicus [4] (IC50).

`Cl.O=C(O)C1CCCN(CCOC(c2ccccc2)c2ccccc2)C1` (stereo not drawn): the IC50 against GABA transporter worked out at 1370 nM.

`Cl.O=C(O)[C@@H]1CCCN(CCCOCC=C2c3ccccc3CCc3ccccc32)C1`: the ED50 in test [1] was 60 mg/kg; in test [2], above 150 mg/kg. The IC50 at GABA transporter is listed as 460 nM. Also, in test [3], the Protective index was above 2.5.

Consider `O=C(O)C1CCCN(CCOC2c3ccccc3C=Cc3ccccc32)C1` (stereo not drawn), for which the IC50 against GABA transporter is given as 2500 nM.

Take `Cl.O=C(O)[C@@H]1CCCN(CCOCCN2c3ccccc3CCc3ccccc32)C1`: the values for the ED50 in test [1] and in test [2] were 15 mg/kg and 85 mg/kg, respectively. The compound also came in with a concentration for half-maximal inhibition (IC50) against GABA transporter of 184 nM. In addition, in test [3], the Protective index was 5.7.
